{
  "source": "ChEMBL document CHEMBL1122484",
  "about": "“An analysis of 1-(2-chloroethyl)-1-nitrosourea activity at the cellular level” (J Med Chem, 1983)",
  "key": {"[1]": {"assay": "Carbamoylating activity was determined", "assay_type": "ADME"}, "[2]": {"assay": "Alkylating activity was determined", "assay_type": "ADME"}, "[3]": {"assay": "Pharmacokinetic parameter k2 was determined", "assay_type": "ADME", "summary_of_the_method": "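First-order rate constant for chemical conversion of the parent nitrosourea to its active alkylating intermediate. Measured in aqueous buffer or human serum at pH 7.4 and 37 °C.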"}, "[4]": {"test_system": "P388", "assay": "Mean value for the exposure for P388 to the drug for a period of 60 min", "assay_type": "functional", "settings": "Mus musculus, P388, 1 h; read-out: ED50 (the source's name)", "summary_of_the_method": "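P388 mouse leukemia cells in log-phase suspension culture (Fischer's medium, 10% horse serum) at 1 × 10^6 cells/mL, exposed at 37 °C, pH 7.4, to graded initial drug concentrations (ethanol/water vehicle, <0.1% ethanol) in duplicate tubes for the stated period. Cells then diluted to 6.6 × 10^4 cells/mL in fresh medium, grown 48 h, Coulter counted; ED50 = dose giving 50% decrease in cell number versus untreated.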"}, "[5]": {"test_system": "P388", "assay": "Mean value for the exposure for P388 to the drug following a variety of treatment schedules at pH 7.4 and 37 degree", "settings": "Mus musculus, read-out: ED50 (the source's name)"}},
  "note": "pEC50: −log10 of the molar value.",
  "data": [
    {"smiles": "O=NN(CCCl)C(=O)NC1CCC(=O)NC1=O", "note": "(stereo not given)", "values": [
      {"measurement": "Carbamoylating activity", "setting": "[1]", "value": 24},
      {"measurement": "Alkylating activity", "setting": "[2]", "value": 360},
      {"measurement": "k2", "setting": "[3]", "value": 0.027, "unit": "min⁻¹"},
      {"measurement": "pEC50", "setting": "[4]", "value": 5.09},
      {"measurement": "pEC50", "setting": "[5]", "value": 5.19}
    ]},
    {"smiles": "NC(=O)N(CCCl)N=O", "values": [
      {"measurement": "Carbamoylating activity", "setting": "[1]", "value": 20},
      {"measurement": "Alkylating activity", "setting": "[2]", "value": 1000},
      {"measurement": "k2", "setting": "[3]", "value": 0.53, "unit": "min⁻¹"},
      {"measurement": "pEC50", "setting": "[4]", "value": 5.22},
      {"measurement": "pEC50", "setting": "[5]", "value": 5.24}
    ]},
    {"smiles": "O=NN(CCCl)C(=O)NCCCl", "note": "[CARMUSTINE]", "values": [
      {"measurement": "Carbamoylating activity", "setting": "[1]", "value": 70},
      {"measurement": "Alkylating activity", "setting": "[2]", "value": 260},
      {"measurement": "k2", "setting": "[3]", "value": 0.014, "unit": "min⁻¹"},
      {"measurement": "pEC50", "setting": "[4]", "value": 4.88},
      {"measurement": "pEC50", "setting": "[5]", "value": 5.20}
    ]},
    {"smiles": "O=NN(CCCl)C(=O)N[C@H]1C(O)O[C@H](CO)[C@@H](O)[C@@H]1O", "note": "(stereo not given in full) [CHLOROZOTOCIN]", "values": [
      {"measurement": "Carbamoylating activity", "setting": "[1]", "value": 2},
      {"measurement": "Alkylating activity", "setting": "[2]", "value": 450},
      {"measurement": "k2", "setting": "[3]", "value": 0.033, "unit": "min⁻¹"},
      {"measurement": "pEC50", "setting": "[4]", "value": 4.77},
      {"measurement": "pEC50", "setting": "[5]", "value": 4.93}
    ]},
    {"smiles": "O=NN(CCCl)C(=O)NC1CCCCC1", "note": "[LOMUSTINE]", "values": [
      {"measurement": "Carbamoylating activity", "setting": "[1]", "value": 100},
      {"measurement": "Alkylating activity", "setting": "[2]", "value": 100},
      {"measurement": "k2", "setting": "[3]", "value": 0.013, "unit": "min⁻¹"},
      {"measurement": "pEC50", "setting": "[4]", "value": 4.89},
      {"measurement": "pEC50", "setting": "[5]", "value": 5.17}
    ]}
  ]
}
